10 molecules from ChEMBL document CHEMBL3244034, “Semisynthetic cephalosporins. Synthesis and structure-activity relationships of 7-(1-pyrryl)- and 7-(1-indolyl)acetamidocephalosporin derivatives” (1978) can be followed below.

Converted amounts (≈) assume the structure as drawn.

What is called MIC is the lowest concentration that inhibits growth of the organism.

Common to all, as to format: functional
In experiment [1] the test system is Staphylococcus epidermidis. Kind of experiment: Antibacterial activity against Staphylococcus epidermidis after 17 hrs by serial two fold dilution method. In a few lines:
(§1)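 Agar dilution MIC: compound serially diluted twofold in Mueller-Hinton agar. Plate surfaces were inoculated with a suitably diluted 18-24-h broth culture and incubated 17 h at 37 °C. MIC was read as the lowest concentration giving complete or virtually complete inhibition of visible growth.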

Experiment [2] has as its system Salmonella. As to the kind of experiment: Antibacterial activity against Salmonella schottmuelleri after 17 hrs by serial two fold dilution method. The method in brief:
as §1

For experiment [3], the system named is Staphylococcus aureus. As to the kind of experiment: Antibacterial activity against benzylpenicillin-resistant Staphylococcus aureus after 17 hrs by serial two fold dilution method. In a few lines:
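Agar dilution MIC. Compound was serially diluted twofold in Mueller-Hinton agar. The surface was inoculated with a diluted 18-24-h broth culture […]. Plates were incubated 17 h at 37 °C. MIC was taken as the lowest concentration giving complete or virtually complete inhibition of visible growth.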

For experiment [4], the system named is Providencia stuartii. Kind of experiment: Antibacterial activity against Providencia stuartii after 17 hrs by serial two fold dilution method. In a few lines:
as §1

Experiment [5] deals with Enterococcus faecalis. As to the kind of experiment: Antibacterial activity against Staphylococcus faecalis after 17 hrs by serial two fold dilution method. The method in brief:
as §1

The test system of experiment [6] is Staphylococcus aureus. As to the kind of experiment: Antibacterial activity against Staphylococcus aureus after 17 hrs by serial two fold dilution method. The method in brief: as §1
Experiment [7] has as its system Streptococcus pyogenes. Kind of experiment: Antibacterial activity against Streptococcus pyogenes after 17 hrs by serial two fold dilution method. The method in brief: as §1
The test system of experiment [8] is Pseudomonas aeruginosa. Kind of experiment: Antibacterial activity against Pseudomonas aeruginosa after 17 hrs by serial two fold dilution method. In a few lines:
as §1

Experiment [9] deals with Escherichia coli. As to the kind of experiment: Antibacterial activity against Escherichia coli after 17 hrs by serial two fold dilution method. In a few lines:
as §1

In experiment [10] the test system is Proteus mirabilis. As to the kind of experiment: Antibacterial activity against Proteus mirabilis after 17 hrs by serial two fold dilution method. In a few lines: as §1
Experiment [11] relates to Klebsiella pneumoniae. Kind of experiment: Antibacterial activity against Klebsiella pneumoniae after 17 hrs by serial two fold dilution method. In a few lines: as §1
The test system of experiment [12] is Proteus vulgaris. As to the kind of experiment: Antibacterial activity against Proteus vulgaris after 17 hrs by serial two fold dilution method. The method in brief: as §1
Experiment [13] deals with Enterobacter cloacae. As to the kind of experiment: Antibacterial activity against Enterobacter cloacae after 17 hrs by serial two fold dilution method.
In experiment [14] the test system is Klebsiella aerogenes. As to the kind of experiment: Antibacterial activity against Enterobacter aerogenes after 17 hrs by serial two fold dilution method.
Experiment [15] relates to Streptococcus pneumoniae. Kind of experiment: Antibacterial activity against Streptococcus pneumoniae after 17 hrs by serial two fold dilution method. The method in brief: as §1

On to `Cc1nnc(SCC2=C(C(=O)O)N3C(=O)[C@@H](NC(=O)Cn4cccc4)[C@H]3SC2)s1`, for which the minimum inhibitory concentration (MIC) in [1] is 0.8 µg/mL (≈ 1.77 µM); in [2], 6.2 µg/mL (≈ 13.7 µM); in experiment [3], 0.8 µg/mL (≈ 1.77 µM); in experiment [4] it was 25 µg/mL (≈ 55.4 µM); in [5], more than 100 µg/mL; in experiment [6], 0.2 µg/mL (≈ 0.443 µM). The minimal inhibitory concentration (MIC) was 0.1 µg/mL (≈ 0.221 µM) in experiment [7]; more than 100 µg/mL in experiment [8]; 12.5 µg/mL (≈ 27.7 µM) in experiment [9]; 25 µg/mL (≈ 55.4 µM) in experiment [10]; 6.2 µg/mL (≈ 13.7 µM) in experiment [11]; more than 100 µg/mL in experiment [12]. The MIC came out at 100 µg/mL (≈ 221 µM) in experiment [13], 100 µg/mL (≈ 221 µM) in experiment [14] and 0.1 µg/mL (≈ 0.221 µM) in experiment [15].

As to `CCOC(=O)C(C(=O)N[C@@H]1C(=O)N2C(C(=O)O)=C(COC(C)=O)CS[C@H]12)n1cccc1` (some centres not stated), the MIC in experiment [1] is 3.1 µg/mL (≈ 6.87 µM); in experiment [2], 25 µg/mL (≈ 55.4 µM); in [3], 6.2 µg/mL (≈ 13.7 µM); in experiment [4] it was 12.5 µg/mL (≈ 27.7 µM); in experiment [5], more than 100 µg/mL; in experiment [6], 1.6 µg/mL (≈ 3.54 µM). For the same molecule, the minimal inhibitory concentration (MIC) is 0.4 µg/mL (≈ 0.886 µM) in experiment [7]; more than 100 µg/mL in experiment [8]; 25 µg/mL (≈ 55.4 µM) in experiment [9]; 50 µg/mL (≈ 111 µM) in [10]; 25 µg/mL (≈ 55.4 µM) in [11]; more than 100 µg/mL in experiment [12]. The MIC was 25 µg/mL (≈ 55.4 µM) in experiment [13], 25 µg/mL (≈ 55.4 µM) in [14] and 0.4 µg/mL (≈ 0.886 µM) in experiment [15].

For `Cn1nnnc1SCC1=C(C(=O)O)N2C(=O)[C@@H](NC(=O)Cn3ccc4ccccc43)[C@H]2SC1`, the minimum inhibitory concentration (MIC) in [1] is 0.4 µg/mL (≈ 0.824 µM); in [2], 6.2 µg/mL (≈ 12.8 µM); in experiment [3], 0.2 µg/mL (≈ 0.412 µM); in experiment [4], 25 µg/mL (≈ 51.5 µM); in experiment [5], more than 100 µg/mL; in experiment [6] it was 0.1 µg/mL (≈ 0.206 µM). For the same molecule, the minimal inhibitory concentration (MIC) in experiment [7] was 0.05 µg/mL (≈ 0.103 µM); in experiment [8], more than 100 µg/mL; in experiment [9] it was 12.5 µg/mL (≈ 25.7 µM); in experiment [10], 50 µg/mL (≈ 103 µM); in experiment [11], 12.5 µg/mL (≈ 25.7 µM); in experiment [12], more than 100 µg/mL. Further, the MIC in experiment [13] and in experiment [14] was 50 µg/mL (≈ 103 µM) in each case.

As for `CC1=C(C(=O)O)N2C(=O)[C@@H](NC(=O)Cn3ccc4ccccc43)[C@H]2SC1`, the MIC in experiment [1] is 6.2 µg/mL (≈ 16.7 µM); in experiment [2], more than 100 µg/mL; in experiment [3] it was 3.1 µg/mL (≈ 8.35 µM); in experiment [4], more than 100 µg/mL; in experiment [5] it was more than 100 µg/mL; in experiment [6], 1.6 µg/mL (≈ 4.31 µM). Moreover, the minimal inhibitory concentration (MIC) was 0.8 µg/mL (≈ 2.15 µM) in experiment [7]; more than 100 µg/mL in [8]; more than 100 µg/mL in experiment [9]; more than 100 µg/mL in experiment [10]; more than 100 µg/mL in experiment [11]; more than 100 µg/mL in experiment [12]. The MIC in [13] is more than 100 µg/mL; in experiment [14] it was more than 100 µg/mL; in [15], 1.6 µg/mL (≈ 4.31 µM).

`Cn1nnnc1SCC1=C(C(=O)O)N2C(=O)[C@@H](NC(=O)Cn3cccc3C=O)[C@H]2SC1`: the MIC is 3.1 µg/mL (≈ 6.69 µM) in [1]; 6.2 µg/mL (≈ 13.4 µM) in experiment [2]; 1.6 µg/mL (≈ 3.45 µM) in experiment [3]; 50 µg/mL (≈ 108 µM) in experiment [4]; more than 100 µg/mL in [5]; 0.8 µg/mL (≈ 1.73 µM) in experiment [6]. The minimal inhibitory concentration (MIC) in experiment [7] was 0.2 µg/mL (≈ 0.431 µM); in experiment [8], more than 100 µg/mL; in experiment [9], 12.5 µg/mL (≈ 27 µM); in [10], 50 µg/mL (≈ 108 µM); in experiment [11] it was 12.5 µg/mL (≈ 27 µM); in experiment [12] it was more than 100 µg/mL. The MIC was more than 100 µg/mL in experiment [13] and 100 µg/mL (≈ 216 µM) in [14].

Take `Cc1nnc(SCC2=C(C(=O)O)N3C(=O)[C@@H](NC(=O)Cn4cccc4C=O)[C@H]3SC2)s1`: the MIC was 1.6 µg/mL (≈ 3.34 µM) in experiment [1]; 12.5 µg/mL (≈ 26.1 µM) in [2]; 0.8 µg/mL (≈ 1.67 µM) in experiment [3]; more than 100 µg/mL in experiment [4]; more than 100 µg/mL in experiment [5]; 0.4 µg/mL (≈ 0.834 µM) in [6]. For the same molecule, the MIC is 0.2 µg/mL (≈ 0.417 µM) in experiment [7]; more than 100 µg/mL in experiment [8]; 50 µg/mL (≈ 104 µM) in experiment [9]; 100 µg/mL (≈ 209 µM) in experiment [10]; 50 µg/mL (≈ 104 µM) in [11]; more than 100 µg/mL in [12]. Further, the MIC in experiment [13] was more than 100 µg/mL; in experiment [14], more than 100 µg/mL; in experiment [15] it was 0.2 µg/mL (≈ 0.417 µM).

Take `CC(=O)OCC1=C(C(=O)O)N2C(=O)[C@@H](NC(=O)Cn3cccc3C=O)[C@H]2SC1`: the MIC in experiment [1] was 3.1 µg/mL (≈ 7.61 µM); in experiment [2], 50 µg/mL (≈ 123 µM); in [3], 1.6 µg/mL (≈ 3.93 µM); in experiment [4], more than 100 µg/mL; in experiment [5] it was more than 100 µg/mL; in experiment [6], 0.8 µg/mL (≈ 1.96 µM). Moreover, the minimal inhibitory concentration (MIC) in [7] is 0.4 µg/mL (≈ 0.982 µM); in experiment [8], more than 100 µg/mL; in experiment [9] it was 100 µg/mL (≈ 245 µM); in [10], 100 µg/mL (≈ 245 µM); in experiment [11], 50 µg/mL (≈ 123 µM); in experiment [12], more than 100 µg/mL. Also, the MIC in experiment [13] and in experiment [14] was more than 100 µg/mL throughout.

Consider `CC(=O)OCC1=C(C(=O)O)N2C(=O)[C@@H](NC(=O)Cn3cccc3)[C@H]2SC1`, for which the MIC in experiment [1] was 3.1 µg/mL (≈ 8.17 µM); in experiment [2], 3.1 µg/mL (≈ 8.17 µM); in experiment [3], 1.6 µg/mL (≈ 4.22 µM); in experiment [4] it was 50 µg/mL (≈ 132 µM); in experiment [5], more than 100 µg/mL; in experiment [6], 0.8 µg/mL (≈ 2.11 µM). Moreover, the minimal inhibitory concentration (MIC) is 0.4 µg/mL (≈ 1.05 µM) in experiment [7]; more than 100 µg/mL in experiment [8]; 6.2 µg/mL (≈ 16.3 µM) in [9]; 12.5 µg/mL (≈ 32.9 µM) in experiment [10]; 6.2 µg/mL (≈ 16.3 µM) in experiment [11]; more than 100 µg/mL in experiment [12]. For the same molecule, the minimum inhibitory concentration (MIC) in [13] was more than 100 µg/mL; in [14], more than 100 µg/mL; in [15], 0.4 µg/mL (≈ 1.05 µM).

Take `CC(=O)OCC1=C(C(=O)O)N2C(=O)[C@@H](NC(=O)Cc3cccs3)[C@H]2SC1` [CEPHALOTHIN]: the minimum inhibitory concentration (MIC) in [1] turned out to be 0.4 µg/mL (≈ 1.01 µM); in experiment [2], 0.8 µg/mL (≈ 2.02 µM); in experiment [3], 0.4 µg/mL (≈ 1.01 µM); in [4], 100 µg/mL (≈ 252 µM); in [5], 100 µg/mL (≈ 252 µM); in experiment [6], 0.1 µg/mL (≈ 0.252 µM). For the same molecule, the MIC in experiment [7] is 0.1 µg/mL (≈ 0.252 µM); in experiment [8], more than 100 µg/mL; in experiment [9], 6.2 µg/mL (≈ 15.6 µM); in experiment [10], 6.2 µg/mL (≈ 15.6 µM); in experiment [11] it was 3.1 µg/mL (≈ 7.82 µM); in experiment [12] it was more than 100 µg/mL. Further, the minimal inhibitory concentration (MIC) is more than 100 µg/mL in experiment [13], more than 50 µg/mL in [14] and 0.1 µg/mL (≈ 0.252 µM) in experiment [15].

In the case of `Cc1nnc(SCC2=C(C(=O)O)N3C(=O)[C@@H](NC(=O)Cn4ccc5ccccc54)[C@H]3SC2)s1`, the minimal inhibitory concentration (MIC) in [1] was 0.4 µg/mL (≈ 0.797 µM); in experiment [2], 25 µg/mL (≈ 49.8 µM); in experiment [3], 0.2 µg/mL (≈ 0.399 µM); in experiment [4], 25 µg/mL (≈ 49.8 µM); in experiment [5], more than 100 µg/mL; in experiment [6], 0.1 µg/mL (≈ 0.199 µM). The minimal inhibitory concentration (MIC) in [7] was 0.05 µg/mL (≈ 0.0997 µM); in [8], more than 100 µg/mL; in [9], 50 µg/mL (≈ 99.7 µM); in experiment [10] it was 50 µg/mL (≈ 99.7 µM); in [11], 50 µg/mL (≈ 99.7 µM); in [12] it was more than 100 µg/mL. The figures for the minimal inhibitory concentration (MIC) in experiment [13], in [14] and in [15] were 100 µg/mL (≈ 199 µM), 100 µg/mL (≈ 199 µM) and not above 0.025 µg/mL, respectively.
